In ChEMBL document CHEMBL1133755, “Synthesis of fluorosugar analogues of 2,5,6-trichloro-1-(beta-D-ribofuranosyl)benzimidazole as antivirals with potentially increased glycosidic bond stability” (J Med Chem, 2000):

Assays:
HFF [1] = experiment: Compound was tested for antiviral activity against human cytomegalovirus (HCMV) by plaque reduction assay using HFF cells; type: functional, cell-based
Summary of the method: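 HCMV plaque reduction assay in HFF cells, run in duplicate. Value reported as IC50. Highest concentration tested 10 or 100.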

HFF [2] = experiment: Compound was tested for visual cytotoxicity on human foreskin fibroblasts (HFF) cells; type: functional, cell-based
Summary of the method: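 Cytotoxicity in HFF cells scored visually at the time HCMV plaques were counted. Results from duplicate experiments.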

[3] = Compound was tested for inhibition activity of human oral carcinoma cell line (KB ) cells in quadruplicate assay.; type: functional, cell-based
Summary of the method: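 KB cell growth inhibition was run in quadruplicate wells and reported as IC50, meaning the concentration that halves growth. Values marked > indicate that 50% inhibition was not reached at the highest concentration tested.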

Human alphaherpesvirus 1 = experiment: Compound was tested for antiviral activity against herpes simplex virus type 1 (HSV-1); type: functional, organism-based
Summary of the method: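 HSV-1 activity read by ELISA in quadruplicate wells, with the plaque assay used for the DHPG control. Value reported as IC50. Top concentration tested 10 or 100.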

HFF [4] = experiment: Compound was tested for antiviral activity against human cytomegalovirus (HCMV) by yield reduction assay using HFF cells; type: functional
Summary of the method: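 HCMV yield reduction assay in HFF cells, run in duplicate. Value reported as IC90. Highest concentration tested 10 or 100.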

SMILES	IC50 (HFF [1]) [µM]	IC50 (HFF [2]) [µM]	IC50 [3] [µM]	IC50 (Human alphaherpesvirus 1) [µM]	IC90 (HFF [4]) [µM]
OC[C@H]1O[C@@H](n2cnc3cc(Cl)c(Cl)cc32)[C@H](F)[C@@H]1O	> 100	> 100	> 100	> 100	–
O[C@H]1[C@H](OC(c2ccccc2)(c2ccccc2)c2ccccc2)[C@@H](COC(c2ccccc2)(c2ccccc2)c2ccccc2)O[C@H]1n1c(Cl)nc2cc(Cl)c(Cl)cc21	> 10	> 100	> 100	> 100	–
Clc1cc2nc(Cl)n([C@@H]3O[C@H](COC(c4ccccc4)(c4ccccc4)c4ccccc4)[C@@H](OC(c4ccccc4)(c4ccccc4)c4ccccc4)[C@@H]3OC(c3ccccc3)(c3ccccc3)c3ccccc3)c2cc1Cl	> 10	> 100	> 100	> 100	–
OC[C@H]1O[C@@H](n2c(Cl)nc3cc(Cl)c(Cl)cc32)[C@@H](F)[C@@H]1O	8	32	60	50	8
OC[C@H]1O[C@@H](n2c(Br)nc3cc(Cl)c(Cl)cc32)[C@H](F)[C@@H]1O	17	100	80	> 100	–
O=C(OC[C@H]1O[C@@H](n2c(Cl)nc3cc(Cl)c(Cl)cc32)[C@@H](F)[C@@H]1OC(=O)c1ccccc1)c1ccccc1	–	–	100	–	–
CC(C)Nc1nc2cc(Cl)c(Cl)cc2n1[C@@H]1O[C@H](CO)[C@@H](O)[C@H]1F	> 100	> 100	> 100	> 100	–
OC[C@H]1O[C@@H](n2c(Cl)nc3cc(Cl)c(Cl)cc32)C(O)[C@@H]1F (stereo not given in full)	9.4	40	> 100	> 100	13
OC[C@H]1O[C@@H](n2c(Br)nc3cc(Cl)c(Cl)cc32)[C@H](O)[C@@H]1O	–	–	> 100	–	0.2
OC[C@H]1O[C@@H](n2c(Cl)nc3cc(Cl)c(Cl)cc32)[C@H](O)[C@@H]1O	–	–	210	–	1.4
OC[C@H]1O[C@@H](n2cnc3cc(Cl)c(Cl)cc32)[C@H](O)[C@@H]1O [DICHLORORIBOBENZIMIDAZOLE]	–	–	36	–	19
Nc1nc2c(ncn2COC(CO)CO)c(=O)[nH]1 [GANCICLOVIR]	–	> 100	> 100	–	1.6
